Data on 66 compounds can be found in ChEMBL document CHEMBL5150021, “Identification of 5-(Aryl/Heteroaryl)amino-4-quinolones as Potent Membrane-Disrupting Agents to Combat Antibiotic-Resistant Gram-Positive Bacteria” (J Med Chem, 2022).

Converted amounts (≈) assume the structure as drawn. Bounds are passed on as bounds.

For the test, the system named is Staphylococcus aureus. The test is described as follows: Antibacterial activity against methicillin resistant Staphylococcus aureus FPR3757 assessed as inhibition of bacterial growth incubated for 24 hrs by CLSI based method. The test is classed as functional. To be noted: read-out: MIC100. The gist of the method: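 It was mixed 1:1 with twofold serial compound dilutions and incubated stationary at 37 °C for 24 h. MIC was the lowest concentration giving complete inhibition of observable growth, with an oxacillin control.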
As for `FC(F)(F)Oc1cccc(Oc2cc(C(F)(F)F)nc3cc(C(F)(F)F)ccc23)c1`, the MIC was above 32 µg/mL.

For the compound `Cn1cc(Nc2cc(C(F)(F)F)nc3cc(C(F)(F)F)ccc23)ccc1=O`, the MIC was above 32 µg/mL.

On to `COc1ccc(Nc2cc(C(F)(F)F)nc3cc(C(F)(F)F)ccc23)cn1`, for which the MIC is above 128 µg/mL.

As to `CN(C)S(=O)(=O)c1ccc(Nc2cc(C(F)(F)F)cc3[nH]c(C(F)(F)F)cc(=O)c23)nc1`, the MIC stood at 2 µg/mL (≈ 4.16 µM).

Take `FC(F)(F)c1ccc2c(Nc3ncccn3)cc(C(F)(F)F)nc2c1`: the MIC is above 32 µg/mL.

For `O[C@H]1C[C@H]2CC[C@@H](C1)N2c1cc(C(F)(F)F)nc2cc(C(F)(F)F)ccc12`, the MIC is above 32 µg/mL.

For `FC(F)(F)c1ccc2c(Nc3ccncc3)cc(C(F)(F)F)nc2c1`, the MIC is above 32 µg/mL.

Regarding `Fc1ccc2nc(C(F)(F)F)cc(Nc3ccc(C(F)(F)F)cn3)c2c1F`, the MIC came to 16 µg/mL (≈ 40.7 µM).

As to `O=c1cc(Nc2cc(C(F)(F)F)nc3cc(C(F)(F)F)ccc23)cc[nH]1`, the MIC was above 32 µg/mL.

Consider `Fc1ccc(Nc2cc(C(F)(F)F)nc3cc(C(F)(F)F)ccc23)cc1F`, for which the MIC was found to be 0.125 µg/mL (≈ 0.319 µM).

Regarding `FC(F)(F)c1ccc(Nc2cc(N3CCOCC3)nc3cc(C(F)(F)F)ccc23)nc1`, the MIC is above 32 µg/mL.

In the case of `CN(C)S(=O)(=O)c1ccc2c(Nc3ccc(F)c(F)c3)cc(C(F)(F)F)nc2c1`, the MIC was above 32 µg/mL.

On to `FC(F)(F)Oc1cccc(Nc2nc(C(F)(F)F)nc3cc(C(F)(F)F)ccc23)c1`, for which the MIC is 1 µg/mL (≈ 2.27 µM).

As to `N#Cc1cccc(Nc2cc(C(F)(F)F)nc3cc(C(F)(F)F)ccc23)c1`, the MIC is above 32 µg/mL.

Consider `COc1ccc2c(Nc3ccc(C(F)(F)F)cn3)cc(C(F)(F)F)nc2c1`, for which the MIC came to 32 µg/mL (≈ 82.6 µM).

Turning to `FC(F)(F)c1ccc2c(Nc3ccc(C(F)(F)F)nc3)cc(C(F)(F)F)nc2c1`, the MIC is above 32 µg/mL.

As to `FC(F)(F)c1ccc2c(Nc3ccc(N4CCOCC4)cc3)cc(C(F)(F)F)nc2c1`, the MIC is above 16 µg/mL.

Turning to `FC(F)(F)c1ccc2c(N3CCc4cccnc43)cc(C(F)(F)F)nc2c1`, the MIC was above 32 µg/mL.

In the case of `FC(F)(F)c1ccc2c(NC3CCCCC3)cc(C(F)(F)F)nc2c1`, the MIC is above 16 µg/mL.

As for `FC(F)(F)c1cccc(Nc2cc(C(F)(F)F)nc3cc(C(F)(F)F)ccc23)c1`, the MIC is 0.25 µg/mL (≈ 0.589 µM).

For the compound `FC(F)(F)c1ccc2c(Nc3cccc(Cl)c3)cc(C(F)(F)F)nc2c1`, the MIC amounted to 0.25 µg/mL (≈ 0.64 µM).

Turning to `Oc1cc(C(F)(F)F)nc2c(C(F)(F)F)cccc12`, the MIC amounted to 2 µg/mL (≈ 7.11 µM).

As for `FC(F)(F)c1ccc2c(Nc3ccc(Cl)cc3)cc(C(F)(F)F)nc2c1`, the MIC was determined as 0.12 µg/mL (≈ 0.307 µM).

In the case of `Cc1onc(-c2ccccc2)c1C(=O)N[C@@H]1C(=O)N2[C@@H]1SC(C)(C)[C@@H]2C(=O)O` [OXACILLIN], the MIC was 64 µg/mL (≈ 159 µM).

With `O=c1cc(C(F)(F)F)[nH]c2cc(C(F)(F)F)cc(Nc3cccc4[nH]ncc34)c12`, the MIC was 2 µg/mL (≈ 4.85 µM).

Regarding `FC(F)(F)c1ccc2c(Nc3cccc4[nH]ncc34)cc(C(F)(F)F)nc2c1`, the MIC is above 32 µg/mL.

For the compound `COC(=O)c1cc(Nc2cc(C(F)(F)F)nc3cc(C(F)(F)F)ccc23)ccn1`, the MIC was above 32 µg/mL.

Consider `CN(C)S(=O)(=O)c1ccc2c(Nc3cccc(OC(F)(F)F)c3)cc(C(F)(F)F)nc2c1`, for which the MIC came out at 8 µg/mL (≈ 16.7 µM).

For `Oc1cc(C(F)(F)F)nc2ccccc12`, the MIC was 320 µg/mL (≈ 1500 µM).

As to `FC(F)(F)Oc1cccc(Nc2cc(C(F)(F)F)nc3cc(C(F)(F)F)ccc23)c1`, the MIC was found to be 8 µg/mL (≈ 18.2 µM).

As for `Oc1cc(C(F)(F)F)nc2cc(OC(F)(F)F)ccc12`, the MIC was 4 µg/mL (≈ 13.5 µM).

For the compound `Fc1ccc(Nc2cnnc3cc(C(F)(F)F)ccc23)cc1F`, the MIC was above 32 µg/mL.

With `O=C(Nc1cc(C(F)(F)F)nc2cc(C(F)(F)F)ccc12)c1ccc(C(F)(F)F)cn1`, the MIC is above 32 µg/mL.

Turning to `OCc1cccc(Nc2cc(C(F)(F)F)nc3cc(C(F)(F)F)ccc23)c1`, the MIC was above 16 µg/mL.

In the case of `FC(F)c1cc(Nc2cccc(OC(F)(F)F)c2)c2ccc(C(F)(F)F)cc2n1`, the MIC stood at 0.5 µg/mL (≈ 1.18 µM).

For `COc1cccc(Nc2cc(C(F)(F)F)nc3cc(C(F)(F)F)ccc23)c1`, the MIC was above 64 µg/mL.

As for `FC(F)(F)Oc1ccc2c(Nc3ccc(C(F)(F)F)cn3)cc(C(F)(F)F)nc2c1`, the MIC was 1 µg/mL (≈ 2.27 µM).

Consider `CSc1ccc2c(O)cc(C(F)(F)F)nc2c1`, for which the MIC worked out at 640 µg/mL (≈ 2470 µM).

`FC(F)(F)c1ccc2c(Nc3ccccc3)cc(C(F)(F)F)nc2c1`: the MIC amounted to 128 µg/mL (≈ 359 µM).

Take `FC(F)(F)c1ccc(Nc2cc(N3CCNCC3)nc3cc(C(F)(F)F)ccc23)nc1`: the MIC is 0.5 µg/mL (≈ 1.13 µM).

Take `CSc1cccc(Nc2cc(C(F)(F)F)nc3cc(C(F)(F)F)ccc23)c1`: the MIC came out at 0.25 µg/mL (≈ 0.621 µM).

In the case of `Fc1cccc(Oc2cc(C(F)(F)F)nc3cc(C(F)(F)F)ccc23)c1`, the MIC was above 32 µg/mL.

On to `Fc1cc(F)c2nc(C(F)(F)F)cc(Nc3ccc(C(F)(F)F)cn3)c2c1F`, for which the MIC is above 32 µg/mL.

For `CN1Cc2cc(Nc3cc(C(F)(F)F)nc4cc(C(F)(F)F)ccc34)ccc2C1=O`, the MIC was above 32 µg/mL.

As for `FC(F)(F)c1ccc2c(Nc3ccc4c(c3)OCO4)cc(C(F)(F)F)nc2c1`, the MIC is above 4 µg/mL.

Regarding `Fc1ccc2c(Nc3ccc(Cl)c(Cl)c3)cc(C(F)(F)F)nc2c1`, the MIC came to 0.5 µg/mL (≈ 1.33 µM).

With `FC(F)(F)c1ccc(Nc2nc(C(F)(F)F)nc3cc(C(F)(F)F)ccc23)nc1`, the MIC worked out at 2 µg/mL (≈ 4.69 µM).

In the case of `FC(F)(F)c1ccc2c(Oc3cccc(Cl)c3)cc(C(F)(F)F)nc2c1`, the MIC is above 32 µg/mL.

As to `CN(c1ccc(C(F)(F)F)cc1)c1cc(C(F)(F)F)nc2cc(C(F)(F)F)ccc12`, the MIC was above 32 µg/mL.

Take `FC(F)(F)c1cc(Nc2ccc(Cl)c(Cl)c2)c2cccc(C(F)(F)F)c2n1`: the MIC stood at 0.5 µg/mL (≈ 1.18 µM).

With `CC(C)c1ccccc1Nc1cc(C(F)(F)F)nc2cc(C(F)(F)F)ccc12`, the MIC stood at 320 µg/mL (≈ 803 µM).

For `FC(F)(F)c1ccc2c(Nc3ccccc3Cl)cc(C(F)(F)F)nc2c1`, the MIC was above 16 µg/mL.

`FC(F)(F)c1ccc(Nc2cc(N3CCNCC3)c3ccc(C(F)(F)F)cc3n2)nc1`: the MIC worked out at 4 µg/mL (≈ 9.06 µM).

Turning to `FC(F)(F)Oc1cccc(Nc2cc(C(F)(F)F)nc3c(C(F)(F)F)cccc23)c1`, the MIC is 1 µg/mL (≈ 2.27 µM).

For `O=c1cc(C(F)(F)F)[nH]c2cc(C(F)(F)F)ccc12`, the MIC turned out to be 5 µg/mL (≈ 17.8 µM).

For `FC(F)(F)c1ccc2c(Nc3cccc(I)c3)cc(C(F)(F)F)nc2c1`, the MIC worked out at 0.25 µg/mL (≈ 0.518 µM).

Consider `FC(F)(F)c1ccc(Nc2cnnc3cc(C(F)(F)F)ccc23)nc1`, for which the MIC is above 32 µg/mL.

Take `FC(F)(F)c1ccc2c(NC[C@@H]3CCCN3)cc(C(F)(F)F)nc2c1`: the MIC was above 32 µg/mL.

`FC(F)(F)Oc1cccc2c(Nc3ccc(Cl)c(Cl)c3)cc(C(F)(F)F)nc12`: the MIC came out at 0.5 µg/mL (≈ 1.13 µM).

As for `FC(F)(F)c1ccc2c(Nc3cccc(N4CCOCC4)c3)cc(C(F)(F)F)nc2c1`, the MIC is above 16 µg/mL.

Turning to `FC(F)(F)c1ccc(Nc2nc(C(F)(F)F)nc3nc(C(F)(F)F)ccc23)nc1`, the MIC is above 32 µg/mL.

As for `Fc1ccc(Nc2nc(C(F)(F)F)nc3nc(C(F)(F)F)ccc23)cc1F`, the MIC turned out to be 32 µg/mL (≈ 81.2 µM).

As for `Fc1cccc(Nc2cc(C(F)(F)F)nc3cc(C(F)(F)F)ccc23)c1`, the MIC was found to be 4 µg/mL (≈ 10.7 µM).

As for `FC(F)(F)c1ccc2c(Nc3ccc(Cl)c(Cl)c3)nc(C(F)(F)F)nc2c1`, the MIC is 0.5 µg/mL (≈ 1.17 µM).

Regarding `Fc1ccc2c(Nc3cccc(OC(F)(F)F)c3)cc(C(F)(F)F)nc2c1`, the MIC was 2 µg/mL (≈ 5.12 µM).

Consider `FC(F)(F)Oc1ccc2c(Nc3ccc(Cl)c(Cl)c3)cc(C(F)(F)F)nc2c1`, for which the MIC was found to be 0.5 µg/mL (≈ 1.13 µM).
